The values that follow come from ChEMBL document CHEMBL1129651, “3-Phenyl-substituted imidazo[1,5-alpha]quinoxalin-4-ones and imidazo[1,5-alpha]quinoxaline ureas that have high affinity at the GABAA/benzodiazepine receptor complex” (J Med Chem, 1996).

Assay [1] deals with GABA-A receptor; anion channel. The assay is described as follows: Binding affinity against benzodiazepine receptor (BzR) in rat cortical membranes determined by competition experiments with radiolabeled [3H]flunitrazepam (Fnz). It counts as cell membranes.
The target of assay [2] is GABA A receptor alpha-3/beta-2/gamma-2 (Rattus norvegicus) (UniProt P18508+P20236+P63138). In words: In vitro efficacy as change in chloride current against GABA-A alpha-3-beta-2-gamma-2 subunit expression. The assay is classed as functional.
In assay [3] the target is GABA-A receptor; anion channel (Rattus norvegicus) (UniProt O09028+P15431+P18506+P18508+P19969+P20236+P23574+P23576+P28471+P28473+P30191+P62813+P63079+P63138+Q91ZM7+Q9ES14).
The test system of the next assay is Rattus norvegicus. In words: Ability to antagonize metrazole-induced seizures (clonic and tonic) in rats after intraperitoneal injection. As to conditions: ip.
Assay [4] is filed under the species Mus musculus. The assay is described as follows: Compound was tested for Acute electroshock physical dependence activity (drug MA50/V122 MA50); No significant activity. The assay is classed as functional. Summed up:
(§1)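 Male CF-1 mice, 10/group, dosed sc twice daily for 3 days (0800, then 2 times that dose at 1600). Flumazenil 2.5 mg/kg iv in 5% aqueous N,N-dimethylacetamide given 24 h after the last dose. 5 min later electroshock seizure threshold estimated by up-down method (0.05 log steps; transpinnal 0.6 ms pulses, 100 Hz, 0.2 s). Comparison is against a saline-treated, flumazenil-injected control group.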

The species named for assay [5] is Mus musculus. In words: Compound was tested for ethanol potentiation expressed as the loss of traction response (muscle relaxation). It counts as functional. The essentials: (§2)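 Male CF-1 mice given 50% aqueous ethanol orally (7.5 mL/kg) plus test compound sc in 0.25% aqueous methyl cellulose (10 mL/kg). Tested 30 min later. Traction: hindlimb placed on wire within 10 s when suspended by forepaws. Righting: rolls onto feet within 10 s when released on its back. Six mice per dose; ED50s determined.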

Assay [6] is filed under the species Mus musculus. In words: Antagonism of benzodiazepine traction in mice. It counts as functional. Summed up:
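Male CF-1 mice given triazolam 1 mg/kg ip together with test compound ip, starting at 100 mg/kg, in 0.25% aqueous methyl cellulose. Dose-response run on 0.5 log scale. Loss of traction scored 15 min later. Absence of the expected loss marks antagonism. ED50 taken from lower doses.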

The species entered for assay [7] is Mus musculus. In words: Compound was tested for ethanol potentiation expressed as loss of righting reflex (anesthesia). The assay is classed as functional. The essentials: as §2
The species named for assay [8] is Mus musculus. The assay is described as follows: Acute electroshock physical dependence activity (drug MA50/V122 MA50). It counts as functional. Summed up:
as §1

Assay [9] is filed under the species Mus musculus. In words: Compound was tested for acute electroshock physical dependence activity (drug MA50/V122 MA50); Active. The assay is classed as functional. The essentials:
as §1

Some results are limits rather than exact numbers.

What is called Ki is the dissociation constant of the complex between target and ligand, obtained from inhibition or displacement. Higher therefore signals a looser hold on the target. The ED50 is the dose that gives a 50% effect, or the effect in half of the subjects. Molecule `CC(C)n1c(=O)c2c(-c3ccc(F)cc3)ncn2c2ccc(Cl)cc21` displayed a Ki in assay [1] of 1690 nM. Further, the Cl - current change in assay [2] is 0.03. Also, the TBPS shift in [3] worked out at 0.14. This molecule also returned an ED50 with Rattus norvegicus above 50 mg/kg.
`CC(C)n1c(=O)c2c(-c3noc(C4CC4)n3)ncn2c2ccccc21` [PANADIPLON] showed an Activity in the assay listed under Mus musculus [4] of 0.95. The 50% effective dose (ED50) in the assay filed under Mus musculus [5] is 6.6 mg/kg; in the assay listed under Mus musculus [6] it was 1.7 mg/kg; in the assay filed under Mus musculus [7], above 30 mg/kg; in the assay on Rattus norvegicus it was 1.6 mg/kg.
In [1], `CC(C)n1c(=O)c2c(-c3ccc(C(F)(F)F)cc3)ncn2c2ccccc21` returned an inhibition constant Ki above 10000 nM. For the same molecule, in assay [2], the Cl - current change was 0.36. The TBPS shift in [3] came to 0.36.
For `COc1cccc(-c2ncn3c2c(=O)n(C(C)C)c2ccccc23)c1`, the affinity in assay [1], expressed as Ki, was 207 nM. In addition, the Cl - current change in [2] was determined as 0.12. Moreover, in assay [3], the TBPS shift was determined as 0.24. In the assay on Rattus norvegicus, this molecule had a median effective dose (ED50) above 50 mg/kg.
The like results for `COc1ccc(-c2ncn3c2c(=O)n(C(C)C)c2c(C)cccc23)cc1` were, in that order, 49.7 nM, 1.3, 0.92 and 3.1 mg/kg.
As to `CC(C)OC(=O)N1Cc2c(-c3ccc(F)cc3)ncn2-c2ccccc21`, affinity in assay [1] was put at a Ki of 50.8 nM. The molecule further returned an Activity in the assay listed under Mus musculus [8] of 0.83. Also, the ED50 in the assay listed under Mus musculus [5] was above 30 mg/kg; in the assay listed under Mus musculus [6], above 30 mg/kg; in the assay filed under Mus musculus [7] it was above 30 mg/kg; in the assay on Rattus norvegicus, 6.3 mg/kg. Further, the TBPS shift in [3] amounted to 0.93.
As to `CC(C)n1c(=O)c2c(-c3ccc(F)cc3)ncn2c2cccc(Cl)c21`, the inhibition constant Ki in assay [1] came out at 14.6 nM. This molecule also returned a Cl - current change in [2] of 3.4. Further, in assay [3], the TBPS shift was found to be 2.04. For the same molecule, the ED50 in the assay on Rattus norvegicus came to 0.9 mg/kg.
Turning to `Cc1cccc2c1n(C(C)C)c(=O)c1c(-c3ccc(F)cc3)ncn12`, the Ki in [1] came to 126 nM. In [2], this molecule registered a Cl - current change of 1.7. Moreover, the TBPS shift in assay [3] turned out to be 1.83. Besides, the 50% effective dose (ED50) in the assay on Rattus norvegicus was 2.6 mg/kg.
Consider `O=C(N1CCCC1)N1Cc2c(-c3ccc(F)cc3)ncn2-c2ccccc21`, for which, in assay [1], affinity was put at a Ki of 0.97 nM. Further, the Activity in the assay filed under Mus musculus [8] came out at 0.88. The 50% effective dose (ED50) in the assay listed under Mus musculus [5] was 0.34 mg/kg; in the assay filed under Mus musculus [6], above 30 mg/kg; in the assay filed under Mus musculus [7], above 30 mg/kg; with Rattus norvegicus it was 14.8 mg/kg. Moreover, the TBPS shift in assay [3] is 0.64.
`CC1CN(C(=O)N2Cc3c(-c4ccc(F)cc4)ncn3-c3ccccc32)CC(C)N1` (stereo not drawn): the Ki in assay [1] worked out at 5.85 nM. This molecule gave an Activity in the assay filed under Mus musculus [8] of 0.7. Also, the 50% effective dose (ED50) in the assay listed under Mus musculus [5] was 4 mg/kg; in the assay listed under Mus musculus [6], above 30 mg/kg; in the assay filed under Mus musculus [7], above 30 mg/kg; in the assay with Rattus norvegicus it was 1.1 mg/kg. In addition, the TBPS shift in assay [3] worked out at 0.75.
`CN(C)C(=O)N1Cc2c(-c3ccc(F)cc3)ncn2-c2ccccc21` had an inhibition constant (Ki) in assay [1] of 2.96 nM. The Activity in the assay listed under Mus musculus [8] is reported as 0.87. Besides, the 50% effective dose (ED50) was 11 mg/kg in the assay listed under Mus musculus [5], 4.9 mg/kg in the assay listed under Mus musculus [6], above 30 mg/kg in the assay filed under Mus musculus [7] and 4.4 mg/kg in the assay with Rattus norvegicus. For the same molecule, the TBPS shift in assay [3] came out at 0.53.
As for `CC(C)n1c(=O)c2c(-c3cccc(C(F)(F)F)c3)ncn2c2ccccc21`, the Ki in assay [1] was 188 nM. Also, the Cl - current change in assay [2] came to 0.03. For the same molecule, in assay [3], the TBPS shift amounted to 0.45. In the assay on Rattus norvegicus, this molecule registered an ED50 above 50 mg/kg.
In turn, `COc1ccc(-c2ncn3c2c(=O)n(C(C)C)c2c(Cl)cccc23)cc1` registered a Ki in assay [1] of 27.9 nM. Further, the Activity in the assay filed under Mus musculus [4] was determined as 0.91. The molecule further gave a Cl - current change in [2] of 1. Further, the ED50 in the assay listed under Mus musculus [5] is above 30 mg/kg; in the assay filed under Mus musculus [6], above 30 mg/kg; in the assay filed under Mus musculus [7], above 30 mg/kg; in the assay with Rattus norvegicus, 1.3 mg/kg. Also, in assay [3], the TBPS shift was found to be 1.04.
As to `O=C(N1CCOCC1)N1Cc2c(-c3ccc(F)cc3)ncn2-c2ccc(Cl)cc21`, the affinity in assay [1], expressed as Ki, was 15.2 nM. For the same molecule, the Activity in the assay listed under Mus musculus [8] is 0.62. The ED50 in the assay listed under Mus musculus [5] is 11 mg/kg; in the assay filed under Mus musculus [6], above 30 mg/kg; in the assay listed under Mus musculus [7], 27 mg/kg; with Rattus norvegicus, 0.76 mg/kg. In assay [3], the TBPS shift is 1.05.
`CC(C)n1c(=O)c2c(-c3ccc(F)cc3)ncn2c2ccccc21` showed a Ki in assay [1] of 115 nM. Moreover, the Activity in the assay filed under Mus musculus [4] is reported as 1. Moreover, the Cl - current change in [2] amounted to 0.45. Moreover, the ED50 in the assay listed under Mus musculus [5] is 14 mg/kg; in the assay filed under Mus musculus [6], above 30 mg/kg; in the assay listed under Mus musculus [7] it was above 30 mg/kg; in the assay with Rattus norvegicus it was 30 mg/kg. Also, the TBPS shift in assay [3] was 0.58.
As for `COc1ccc(-c2ncn3c2CN(C(=O)N2CC(C)N(C)C(C)C2)c2ccccc2-3)cc1` (stereo not drawn), in assay [1], the affinity corresponds to a Ki of 4.16 nM. Besides, the Activity in the assay filed under Mus musculus [9] turned out to be 0.6. Also, the median effective dose (ED50) is above 30 mg/kg in the assay listed under Mus musculus [6] and 0.8 mg/kg in the assay on Rattus norvegicus. In addition, the TBPS shift in [3] was 0.27.
